Experimental findings from ChEMBL document CHEMBL4680177, “Novel distamycin analogues that block the cell cycle of African trypanosomes with high selectivity and potency” (Eur J Med Chem, 2020) are described below.

The test system of series [1] is Trypanosoma brucei brucei. The experiment in a line: Induction of cell cycle arrest in bloodstream form Trypanosoma brucei brucei 427 assessed as accumulation at S phase at 7 nM after 24 hrs by propidium iodide staining based flow cytometric analysis (reference value: 31%). Type of series: functional.
For series [2], the system named is Trypanosoma brucei brucei. The experiment in a line: Induction of cell cycle arrest in bloodstream form Trypanosoma brucei brucei 427 assessed as accumulation at G0/G1 phase at 7 nM after 24 hrs by propidium iodide staining based flow cytometric analysis (reference value: 49%). It counts as functional.
Series [3] deals with Trypanosoma brucei brucei. The experiment in a line: Antitrypanosomal activity against bloodstream form Trypanosoma brucei brucei 427 […] assessed as cell viability at 5 uM after 24 hrs by propidium iodide staining based flow cytometric analysis relative to control. Type of series: functional. In a few lines:
(§1)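 Bloodstream T. b. brucei 427 expressing hGrx1-roGFP2 (line 449_Grx-roGFP2), grown in HMI-9 with 10% FBS, 37 °C, 5% CO2. Biosensor induced with oxytetracycline (1 µg/mL final). Exponential-phase cells seeded at 5×10^5/mL and exposed 24 h to a single 5 µM screen, or to 0.0001–120 µM for EC50. DMSO ≤1% v/v. Viability read by PI exclusion on flow cytometry, expressed relative to DMSO control. EC50 from nonlinear fit; ≥3 replicates, S.D.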

The subject of series [4] is Trypanosoma brucei brucei. The experiment in a line: Antitrypanosomal activity against bloodstream form Trypanosoma brucei brucei 427 […] assessed as cell viability after 24 hrs by propidium iodide staining based flow cytometric analysis. Type of series: functional, organism-based. The note with it: Trypanosoma brucei, 427, 24 h. A digest of the protocol:
as §1

Series [5] can be described thus: Selectivity index, ratio of EC50 for cytotoxicity against mouse J774 cells to EC50 for antitrypanosomal activity against bloodstream form Trypanosoma brucei brucei 427. Type of series: toxicity, cell-based. Particulars: read-out: Ratio EC50. A digest of the protocol: (§2)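 J774 murine macrophages in DMEM with 10% FBS, 37 °C, 5% CO2. Exposed 24 h to a 6-point compound series, in triplicate, up to 120 µM with DMSO 1% v/v. Viability read with WST-1 reagent relative to DMSO control and EC50 taken from nonlinear fit. The selectivity index is the macrophage EC50 divided by the trypanosome EC50.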

In the next series the test system is J774. The series is described as follows: Cytotoxicity against mouse J774 cells assessed as reduction in cell viability after 24 hrs by WST-1 assay. Particulars: J774, 24 h. Type of series: cell-based. In a few lines: as §2
For series [6], the system named is Trypanosoma brucei brucei. The series is described as follows: Induction of membrane permeability in bloodstream form Trypanosoma brucei brucei 427 assessed as change in integrity at EC50 concentration after 4 hrs by propidium iodide staining based flow cytometric analysis.
Series [7] deals with Trypanosoma brucei brucei. The series is described as follows: Induction of oxidative stress in bloodstream form Trypanosoma brucei brucei 427 up to 5 times EC50 concentration after 4 hrs by propidium iodide staining based flow cytometric analysis. It counts as functional.
The test system of series [8] is Trypanosoma brucei brucei. The experiment in a line: Induction of cell cycle arrest in bloodstream form Trypanosoma brucei brucei 427 assessed as accumulation at G2/M phase at 7 nM after 24 hrs by propidium iodide staining based flow cytometric analysis (reference value: 20%). It counts as functional.
Series [9] relates to Trypanosoma brucei brucei. The experiment in a line: Induction of cell cycle arrest in bloodstream form Trypanosoma brucei brucei 427 assessed as accumulation at G2/M phase at 14 nM after 24 hrs by propidium iodide staining based flow cytometric analysis (reference value: 20%). Type of series: functional.
In series [10] the test system is Trypanosoma brucei brucei. The experiment in a line: Induction of cell cycle arrest in bloodstream form Trypanosoma brucei brucei 427 assessed as accumulation at G0/G1 phase at 14 nM after 24 hrs by propidium iodide staining based flow cytometric analysis (reference value: 49%). It counts as functional.
Series [11] concerns Trypanosoma brucei brucei. The series is described as follows: Induction of cell cycle arrest in bloodstream form Trypanosoma brucei brucei 427 assessed as accumulation at 1K+1N cells at 7 nM after 24 hrs by DAPI. staining based epifluorescence microscopic analysis (reference value: 80%). Type of series: functional. A digest of the protocol: (§3)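 Parasites at 5×10^5/mL treated 24 h with DMSO 1%, DAC 41 nM, or compound at 12 or 7 nM. Cells fixed in 4% paraformaldehyde for 18 min at room temperature and smeared on slides. Mounted in DAPI medium and scored by epifluorescence microscopy (60X/100X) for kinetoplast/nucleus configuration. At least 50 cells per sample.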

Series [12] deals with Trypanosoma brucei brucei. The series is described as follows: Induction of cell cycle arrest in bloodstream form Trypanosoma brucei brucei 427 assessed as accumulation at single kinetoplast and septum like or partitioned nucleus cells at 7 nM after 24 hrs by DAPI. staining based epifluorescence microscopic analysis relative to control. Type of series: functional. A digest of the protocol:
as §3

Series [13] concerns DNA. The series is described as follows: Competitive binding affinity to Escherichia coli XL-1 pUC18 plasmid DNA at 20 uM after 120 mins by DAPI staining based spectrofluorimetric method relative to control. It counts as nucleic-acid assay. A digest of the protocol:
(§4)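 pUC18 or pUC18 carrying a T. brucei minicircle, 5 nM in PBS pH 7.4, incubated 30 or 120 min with 20 µM compound or DMSO 1% v/v. DAPI then added to 500 nM final and emission recorded by spectrofluorimetry (ex 358 nm, em 368–600 nm). Fluorescence normalized to the DNA+DMSO+DAPI control set at 100%. Mean ± S.D., n=3.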

The subject of series [14] is DNA. The experiment in a line: Competitive binding affinity to Escherichia coli XL-1 pUC18 K-DNA at 20 uM after 120 mins by DAPI staining based spectrofluorimetric method relative to control. It counts as nucleic-acid assay. In a few lines:
as §4

Series [15] concerns Trypanosoma brucei brucei. The series is described as follows: Antitrypanosomal activity against Trypanosoma brucei brucei AnTaT 1.1 infected in Balb/cJ mouse assessed as reduction in parasitemia at 2.09 to 8.36 mg/kg, ip administered for 7 days and measured up to 17 days. It counts as functional, organism-based. The note with it: dose 2.09-8.36 mg/kg, time 7.0 day. A digest of the protocol:
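Female BalB/cJ mice, 6-8 weeks, ~20 g, infected ip with 10^4 bloodstream T. b. brucei AnTaT 1.1. From day 4 post-infection, groups of 6 dosed ip in 300 µL PBS: daily for 7 days at 2.09 or 8.36 mg/Kg, or one 40 mg/Kg dose; vehicle DMSO 3.3 mg/Kg/day for 7 days. Parasitemia from submandibular blood counted by light microscopy in a Neubauer chamber. Detection limit ≥2.5×10^4 parasites/mL. Kruskal-Wallis test versus vehicle.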

The test system of series [16] is Trypanosoma brucei brucei. The series is described as follows: Antitrypanosomal activity against bloodstream form Trypanosoma brucei brucei 427 assessed as cell viability at 10 nM after 24 hrs by propidium iodide staining based flow cytometric analysis (reference value: 100 +/- 10%). It counts as functional.
For series [17], the system named is Trypanosoma brucei brucei. The experiment in a line: Antitrypanosomal activity against bloodstream form Trypanosoma brucei brucei 427 assessed as cell viability at 1000 nM after 24 hrs by propidium iodide staining based flow cytometric analysis (reference value: 100 +/- 10%). It counts as functional.
Series [18] relates to Trypanosoma brucei brucei. The experiment in a line: Antitrypanosomal activity against bloodstream form Trypanosoma brucei brucei 427 […] assessed as cell viability at 10 nM preincubated in heat-inactivated serum for 45 mins followed by culture addition and measured after 24 hrs by propidium iodide staining based flow cytometric analysis (reference value: 98.5 +/- 1.4%). Type of series: functional. Particulars: time 48.0 hrs, in the assay text read “for 24 hrs” for “for 45 mins”. A digest of the protocol:
(§5)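 Compound at 100 µM, with ≤1% v/v DMSO, held 24 h at 37 °C in fresh serum or in serum heat-inactivated at 54 °C for 45 min. It was then added to 449-hGrx-roGFP2 T. brucei cultures at 10 or 1000 nM final. Viability after 24 h was read by PI flow cytometry as in the standard assay. Untreated serum-exposed controls were included; mean ± SD.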

Series [19] concerns Trypanosoma brucei brucei. The series is described as follows: Antitrypanosomal activity against bloodstream form Trypanosoma brucei brucei 427 […] assessed as cell viability at 1000 nM preincubated in heat-inactivated serum for 45 mins followed by culture addition and measured after 24 hrs by propidium iodide staining based flow cytometric analysis (reference value: 98.5 +/- 1.4%). The note with it: time 48.0 hrs, in the assay text read “for 24 hrs” for “for 45 mins”. Type of series: functional. A digest of the protocol:
as §5

The test system of series [20] is Trypanosoma brucei brucei. The experiment in a line: Antitrypanosomal activity against bloodstream form Trypanosoma brucei brucei 427 […] assessed as cell viability at 10 nM preincubated in fresh serum for 45 mins followed by culture addition and measured after 24 hrs by propidium iodide staining based flow cytometric analysis (reference value: 100 +/- 3.5%). It counts as functional. The note with it: time 48.0 hrs, in the assay text read “for 24 hrs” for “for 45 mins”. In a few lines: as §5

Series [21] concerns Trypanosoma brucei brucei. The series is described as follows: Antitrypanosomal activity against bloodstream form Trypanosoma brucei brucei 427 […] assessed as cell viability at 1000 nM preincubated in fresh serum for 45 mins followed by culture addition and measured after 24 hrs by propidium iodide staining based flow cytometric analysis (reference value: 100 +/- 3.5%). Type of series: functional. Particulars: time 48.0 hrs, in the assay text read “for 24 hrs” for “for 45 mins”. A digest of the protocol: as §5

Molecules are shown by their SMILES. pEC50: −log10 of the molar value. Activity calls are given as the source filed them. The rule behind the calls is not given here. Where only a bound is given, the exact number is not on record here.

Consider `CCOC(=O)c1csc(NC(=O)c2cc(NC(=O)c3csc(NC(=O)OC(C)(C)C)n3)cn2C)n1`, for which the Activity in series [1] was determined as 34%; in [2], 44%; in series [3] it was 0.06%; in [8], 22%; in series [9] it was 94%; in series [10] it was 6%. Besides, the Activity in [11] was determined as 46%; in [12] it was 26%; with DNA [14], 48%; in series [16], 54.1%; in [17], 10.7%; in [18] it was 104.6%. Besides, the Activity came to 17.5% in series [19], 84.2% in series [20] and 17.2% in series [21]. Besides, the pEC50 in series [4] was 8.15; with J774 it was no more than 4.40. The selectivity ratio in series [5] was determined as 5560. Also, the outcome (in series [6]; in series [7]; in the series with DNA [13]; in series [15]) was inactive.
